Assay results: ChEMBL document CHEMBL3352566 (Bioorg Med Chem Lett, 2014)
The source made the active and inactive calls.

Tests used:
[1] = molecular target: T1, Adenosine receptor A1 (Homo sapiens) (UniProt P30542); assay: Displacement of [3H]N6-R-phenylisopropyladenosine from human A1AR expressed in CHO cells at 10 uM after 60 mins by scintillation counting analysis; assay type: cell-based
T1 sequence (whole entry): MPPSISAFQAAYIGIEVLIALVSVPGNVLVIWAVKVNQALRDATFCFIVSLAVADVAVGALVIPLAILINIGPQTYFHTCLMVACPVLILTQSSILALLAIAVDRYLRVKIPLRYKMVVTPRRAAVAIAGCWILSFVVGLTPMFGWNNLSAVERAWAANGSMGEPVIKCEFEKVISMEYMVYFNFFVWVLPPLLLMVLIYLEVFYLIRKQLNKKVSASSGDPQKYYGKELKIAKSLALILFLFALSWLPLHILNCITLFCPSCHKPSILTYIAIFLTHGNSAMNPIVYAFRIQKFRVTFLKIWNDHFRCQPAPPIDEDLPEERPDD
Summary of the method: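 Membranes from CHO cells stably expressing hA1AR, labelled with agonist [3H]N6-R-phenylisopropyladenosine. […] Compound stocks kept in DMSO at −80 °C; n = 3-4.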

Adenosine receptor A2a [2] = molecular target: T2, Adenosine receptor A2a (Homo sapiens, UniProt P29274); assay: Displacement of [3H]2-[p-(2-carboxyethyl)phenyl-ethylamino]-5'-N-ethylcarboxamido-adenosine from human A2aAR expressed in HEK293 cells after 60 mins by scintillation counting analysis; assay type: cell-based
Adenosine receptor A3 [3] = molecular target: T3, Adenosine receptor A3 (Homo sapiens, UniProt P0DMS8); assay: Displacement of [125I]N6-(4-amino-3-iodobenzyl)adenosine-5'-N-methyluronamide from human A3AR expressed in CHO cells after 60 mins by scintillation counting analysis; assay type: cell-based
T3 sequence (P0DMS8 whole entry): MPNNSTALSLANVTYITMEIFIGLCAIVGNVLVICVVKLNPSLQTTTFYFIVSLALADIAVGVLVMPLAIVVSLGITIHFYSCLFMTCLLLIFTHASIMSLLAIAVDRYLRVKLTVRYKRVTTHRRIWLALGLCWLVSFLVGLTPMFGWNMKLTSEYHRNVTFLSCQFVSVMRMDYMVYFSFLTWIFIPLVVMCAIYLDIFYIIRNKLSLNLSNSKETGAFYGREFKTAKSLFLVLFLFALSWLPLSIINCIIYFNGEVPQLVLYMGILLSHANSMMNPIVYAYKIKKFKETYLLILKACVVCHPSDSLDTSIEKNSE

Adenosine receptor A2a [4] = molecular target: T2, Adenosine receptor A2a; assay: Displacement of [3H]2-[p-(2-carboxyethyl)phenyl-ethylamino]-5'-N-ethylcarboxamido-adenosine from human A2aAR expressed in HEK293 cells at 10 uM after 60 mins by scintillation counting analysis; assay type: cell-based
Mus musculus = assay: Reversal of pain in po dosed mouse chronic constriction injury model assessed as paw withdrawal threshold administered 7 days post injury measured after 1 hr; assay type: functional, organism-based
Summary of the method: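 Mouse chronic constriction injury model of neuropathic pain; compound given orally (po); mechanoallodynia read out as paw withdrawal threshold followed over time after dosing.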

Adenosine receptor A1 = molecular target: T4, Adenosine receptor A1 (Homo sapiens, UniProt P30542); assay: Displacement of [3H]N6-R-phenylisopropyladenosine from human A1AR expressed in CHO cells after 60 mins by scintillation counting analysis; assay type: cell-based
T4 sequence (P30542 whole entry): T1 sequence (whole entry)

Adenosine receptor A3 [5] = molecular target: T3, Adenosine receptor A3; assay: Binding affinity to human A3AR

T2 sequence (P29274 whole entry): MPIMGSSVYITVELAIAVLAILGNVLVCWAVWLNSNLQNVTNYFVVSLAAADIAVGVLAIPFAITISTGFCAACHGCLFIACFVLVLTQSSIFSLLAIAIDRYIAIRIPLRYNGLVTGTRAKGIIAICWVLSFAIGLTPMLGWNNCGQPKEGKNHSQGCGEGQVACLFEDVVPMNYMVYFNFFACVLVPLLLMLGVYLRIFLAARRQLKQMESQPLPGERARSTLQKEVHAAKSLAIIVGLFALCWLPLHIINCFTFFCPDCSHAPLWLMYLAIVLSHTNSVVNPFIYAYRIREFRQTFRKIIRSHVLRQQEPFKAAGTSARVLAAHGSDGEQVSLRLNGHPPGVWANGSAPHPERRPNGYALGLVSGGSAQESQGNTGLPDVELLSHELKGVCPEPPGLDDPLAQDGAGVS

SMILES | inhibition [1] | inhibition (Adenosine receptor A2a [4]) | further results
CNC(=O)[C@@]12C[C@@H]1[C@@H](n1cnc3c(N)nc(C#Cc4ccccc4)nc31)[C@H](O)[C@@H]2O | 28% | – | Ki (Adenosine receptor A2a [2]): 1200 nM; Ki (Adenosine receptor A3 [3]): 1.51 nM
CNC(=O)[C@@]12C[C@@H]1[C@@H](n1cnc3c(N[C@@H]4C[C@H]4c4ccc(F)c(F)c4)nc(C#Cc4ccccc4)nc31)[C@H](O)[C@@H]2O | 11% | 0% | Ki (Adenosine receptor A3 [3]): 16.9 nM
CNC(=O)[C@@]12C[C@@H]1[C@@H](n1cnc3c(N[C@H]4C[C@@H]4c4ccc(F)c(F)c4)nc(C#Cc4ccccc4)nc31)[C@H](O)[C@@H]2O | 16% | 0% | Ki (Adenosine receptor A3 [3]): 4.55 nM
CNC(=O)[C@@]12C[C@@H]1[C@@H](n1cnc3c(N[C@@H]4C[C@H]4c4ccc(F)c(F)c4)nc(C#Cc4ccccn4)nc31)[C@H](O)[C@@H]2O | 19% | 25% | Activity (Mus musculus): Active
CNC(=O)[C@@]12C[C@@H]1[C@@H](n1cnc3c(N[C@H]4C[C@@H]4c4ccc(F)c(F)c4)nc(C#Cc4ccccn4)nc31)[C@H](O)[C@@H]2O | 26% | 41% | –
OC[C@H]1O[C@@H](n2cnc3c(NC4CC4c4ccccc4)nc(C#Cc4ccccc4)nc32)[C@H](O)[C@@H]1O (mixture of isomers) | – | – | Ki (Adenosine receptor A1): 124 nM
O=[N+]([O-])c1cccc(C2CC2Nc2nc(C#Cc3ccccc3)nc3c2ncn3[C@@H]2O[C@H](CO)[C@@H](O)[C@H]2O)c1 (mixture of isomers) | – | – | Ki (Adenosine receptor A3 [5]): 11.2 nM
CNC(=O)[C@@]12C[C@@H]1[C@@H](n1cnc3c(NC4CC4c4ccc(F)c(F)c4)nc(C#Cc4ccccc4)nc31)[C@H](O)[C@@H]2O (mixture of isomers) | 11% | 6% | –
CNC(=O)[C@@]12C[C@@H]1[C@@H](n1cnc3c(NC4CC4c4cccc(Br)c4)nc(C#Cc4ccccc4)nc31)[C@H](O)[C@@H]2O (mixture of isomers) | 17% | 32% | –
CNC(=O)[C@@]12C[C@@H]1[C@@H](n1cnc3c(NC4CC4c4cccc(C)c4)nc(C#Cc4ccccc4)nc31)[C@H](O)[C@@H]2O (mixture of isomers) | 8% | 53% | –
CNC(=O)[C@@]12C[C@@H]1[C@@H](n1cnc3c(NC4CC4c4cccc(Cl)c4)nc(C#Cc4ccccc4)nc31)[C@H](O)[C@@H]2O (mixture of isomers) | 6% | 39% | –
CNC(=O)[C@@]12C[C@@H]1[C@@H](n1cnc3c(NC4CC4c4cccc(F)c4)nc(C#Cc4ccccc4)nc31)[C@H](O)[C@@H]2O (mixture of isomers) | 18% | 0% | –
CNC(=O)[C@@]12C[C@@H]1[C@@H](n1cnc3c(NC4CC4c4ccccc4)nc(C#Cc4ccccc4)nc31)[C@H](O)[C@@H]2O (mixture of isomers) | 2% | 43% | –
